Data on 13 compounds can be found in ChEMBL document CHEMBL1127556, “Synthesis and topical antiinflammatory and antiallergic activities of antioxidant o-aminophenol derivatives” (J Med Chem, 1994).

Values after ≈ are worked out from the molar mass of the structure shown. Where only a bound is given, the exact number is not on record here.

Assay [1] relates to Mus musculus. Briefly: Compound was evaluated for its inhibitory effects on 12-O-tetradecanoylphorbol-13-acetate (TPA) -induced edema in mouse ear at a dose of 100 ug/site. Type of assay: functional. The procedure, abridged:
(§1)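 Male ICR mice, 30–40 g, 10–15 per group. Test compound applied in 25 μL acetone/pyridine/water 97:2:1 containing TPA (200 μg/mL) to the inner surface of one ear. Killed with CO2 5 h later; 6-mm ear punch weighed wet for edema. ED50 taken from three-point dose titration curves.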

For assay [2], the species on record is Rattus norvegicus. Put plainly: Inhibitory effects on passive cutaneous anaphylaxis in rats at a dose of 1 mg/site. In kind it is functional. The essentials: (§2)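 Male SD rats, eight per group, sensitized intradermally at two dorsal sites with 0.05 mL anti-ovalbumin rat IgE serum diluted 1:8 in 0.9% saline. Compound applied topically to those sites 5 h before iv challenge 48 h later with 2 mg ovalbumin plus 5 mg Evans blue in 1 mL. Extravasated dye measured 30 min later; percent inhibition versus control group.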

Assay [3] deals with Mus musculus. Briefly: Compound was evaluated for its inhibitory effects on arachidonic acid (AA) induced mouse ear edema at a dose of 100 ug/ear. Type of assay: functional. The essentials:
(§3)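 Male ICR mice (30–40 g, 10–15 per group). Compound in 25 μL acetone/pyridine/water 97:2:1 with arachidonic acid (50 mg/mL) applied to inner surface of one ear. After 1 h, CO2 sacrifice, 6-mm disk punched, edema measured as change in wet weight versus controls.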

Assay [4] is filed under the species Rattus norvegicus. Put plainly: Compound was evaluated for its inhibitory effects on passive cutaneous anaphylaxis in rats at a dose of 2.5 mg/site. Type of assay: functional. The procedure, abridged:
as §2

The species entered for assay [5] is Mus musculus. Briefly: Compound was evaluated for its inhibitory effects on delayed type hypersensitive reaction in mouse ears at a dose of 300 ug/site. In kind it is functional. The essentials: (§4)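 ICR mice, 10 or 12 per group, sensitized by abdominal swabbing with 0.1 mL antigen in acetone (7% picryl chloride or 1% OXA). DTH response assessed in mouse ears.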

For assay [6], the species on record is Rattus norvegicus. Put plainly: Compound was evaluated for its inhibitory effects on passive cutaneous anaphylaxis in rats at a dose of 2.5 (mg / site). In kind it is functional. The procedure, abridged: as §2
The species named for assay [7] is Mus musculus. Put plainly: Compound was evaluated for its effective dose to inhibit oxazolone- induced delayed type hypersensitivity.
Assay [8] deals with Mus musculus. Put plainly: Compound was evaluated for its inhibitory effects on arachidonic acid induced ear edema at a dose of 100 (ug / ear).
In assay [9] the test system is Mus musculus. Put plainly: Compound was evaluated for its inhibitory effects on 12-O-tetradecanoylphorbol-13-acetate -induced edema.
The species named for assay [10] is Rattus norvegicus. Briefly: Compound was evaluated for its inhibitory effects on passive cutaneous anaphylaxis in rats at a dose of 1 (mg / site). In kind it is functional. The essentials:
as §2

Assay [11] is filed under the species Mus musculus. Put plainly: Compound was evaluated for its effective dose to inhibit picryl chloride induced delayed type hypersensitivity.
Assay [12] deals with Mus musculus. Put plainly: Inhibitory effects on arachidonic acid (AA) induced mouse ear edema at a dose of 100 ug/ear. In kind it is functional. The essentials: as §3
Assay [13] concerns Mus musculus. Put plainly: Evaluated for its inhibitory effects on 12-O-tetradecanoylphorbol-13-acetate (TPA) -induced edema in mouse ear at a dose of 100 ug/site. In kind it is functional. The essentials: as §1
For assay [14], the species on record is Mus musculus. Put plainly: Inhibitory effects on delayed type hypersensitive reaction in mouse ears at a dose of 300 ug/site. Type of assay: functional. The essentials:
as §4

For assay [15], the species on record is Rattus norvegicus. Briefly: Evaluated for its antioxidative effect using the thiobarbituric acid (TBA) method in rat. In kind it is functional. The essentials:
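Test sample in 67 mM phosphate buffer pH 7.4 mixed with 10% male Wistar rat (300–400 g) forebrain homogenate. Shaken 1 h at 37 °C, deproteinated with 20% TCA. Supernatant heated 10 min at 100 °C with 1.2% thiobarbiturate; absorbance read at 532 nm.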

Assay [16] concerns Cavia porcellus. Put plainly: Compound was evaluated for maximization test in guinea pigs and the edema was observed for the experiment 2;4/4. Type of assay: functional. The essentials: (§5)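 Maximization test in guinea pigs with the dorsal neck region clipped and then shaved. Skin reactions were read at 24 and 48 h. Erythema was graded 0–4 and edema 0–3, and values are counts of animals at each grade. Groups held 6 animals, or 4 in the control-paired group.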

In assay [17] the test system is Cavia porcellus. Briefly: Compound was evaluated for maximization test in guinea pigs and the edema was observed for the experiment 3. In kind it is functional. The essentials: as §5
For assay [18], the species on record is Cavia porcellus. Briefly: Compound was evaluated for maximization test in guinea pigs and the erythema was observed for the experiment 1. In kind it is functional. The essentials: as §5
For assay [19], the species on record is Cavia porcellus. Put plainly: Compound was evaluated for maximization test in guinea pigs and the erythema was observed for the experiment 2;3/0. In kind it is functional. The essentials:
as §5

For assay [20], the species on record is Cavia porcellus. Put plainly: Compound was evaluated for maximization test in guinea pigs and the erythema was observed for the experiment 0. Type of assay: functional. The procedure, abridged:
as §5

Assay [21] deals with Cavia porcellus. Put plainly: Compound was evaluated for maximization test in guinea pigs and the edema was observed for the experiment 0. In kind it is functional. The procedure, abridged: as §5
The species entered for assay [22] is Cavia porcellus. Put plainly: Compound was evaluated for maximization test in guinea pigs and the erythema was observed for the experiment 4;0/2. In kind it is functional. The procedure, abridged: as §5
The species entered for assay [23] is Cavia porcellus. Briefly: Compound was evaluated for maximization test in guinea pigs and the erythema was observed for the experiment 3;1/2. Type of assay: functional. The procedure, abridged: as §5
The test system of assay [24] is Cavia porcellus. Put plainly: Compound was evaluated for maximization test in guinea pigs and the edema was observed for the experiment 1. In kind it is functional. The essentials: as §5

Take `CN(C)CCOC(c1ccccc1)c1ccccc1` [DIPHENHYDRAMINE]: the ED50 in the assay on Mus musculus [1], with Mus musculus [3] and in the assay listed under Mus musculus [5] was over 300 µg/mL in each case. In addition, the Inhibition (as a rule, the change of the read-out against control, counted positive when it falls) in the assay listed under Rattus norvegicus [2] stood at 27.9%; in the assay listed under Rattus norvegicus [4], 52.8%.
In the case of `C[C@]12CCC(=O)C=C1CCC1[C@@H]2[C@@H](O)C[C@@]2(C)[C@H]1CC[C@]2(O)C(=O)CO` (single isomer, unassigned) [HYDROCORTISONE], the Inhibition in the assay listed under Rattus norvegicus [6] was -16.4%; in the assay listed under Rattus norvegicus [10] it was 6.99%. Further, the ED50 in the assay listed under Mus musculus [7] stood at 3.43 µg/mL (≈ 9.46 µM); in the assay with Mus musculus [8], 3.09 µg/mL (≈ 8.52 µM); in the assay with Mus musculus [9] it was 6.69 µg/mL (≈ 18.5 µM); in the assay filed under Mus musculus [11] it was 1.2 µg/mL (≈ 3.31 µM).
With `CC(C)(C)c1ccc(O)c(NCCCN2CCN(C(c3ccccc3)c3ccc(Cl)cc3)CC2)c1` (stereo not given), the Inhibition in the assay on Mus musculus [12] amounted to 38%; in the assay on Mus musculus [13], 82.4%; in the assay listed under Rattus norvegicus [2], 12.6%; in the assay listed under Mus musculus [14], 60.6%. The IC50 (as a rule, the concentration at which inhibition is half-maximal) in the assay filed under Rattus norvegicus [15] is 0.068 µg/mL (≈ 0.138 µM).
As for `Cc1ccc(O)c(N(CCCN2CCN(C(c3ccc(F)cc3)c3ccc(F)cc3)CC2)C(C)C)c1`, the Inhibition in the assay on Mus musculus [13] turned out to be 24.2%. The half-inhibitory concentration (IC50) in the assay filed under Rattus norvegicus [15] worked out at 1.2 µg/mL (≈ 2.43 µM).
Taken in the same sequence, the figures for `Cc1ccc(O)c(N(CCCN2CCC(C(O)(c3ccccc3)c3ccccc3)CC2)C(C)C)c1` were 39.2% and 0.79 µg/mL (≈ 1.67 µM).
Regarding `Cc1ccc(O)c(N(CCCN2CCN(C(c3ccccc3)c3ccccc3)CC2)C(C)C)c1`, the Inhibition in the assay with Mus musculus [13] was 42.6%. Further, in the assay listed under Rattus norvegicus [15], the IC50 was 0.29 µg/mL (≈ 0.634 µM).
`Cc1c(C)c2c(c(C)c1O)CC[C@@](C)(CCC[C@H](C)CCC[C@H](C)CCCC(C)C)O2` [ALPHA-TOCOPHEROL] had an IC50 in the assay filed under Rattus norvegicus [15] of 0.87 µg/mL (≈ 2.02 µM).
As for `O=[N+]([O-])c1ccc(Cl)c([N+](=O)[O-])c1`, the Edema stood at 4 with Cavia porcellus [16], 0 in the assay with Cavia porcellus [17], 0 with Cavia porcellus [21] and 0 in the assay with Cavia porcellus [24]. Moreover, the Erythema in the assay listed under Cavia porcellus [18] came to 0; in the assay listed under Cavia porcellus [19], 3; in the assay filed under Cavia porcellus [20] it was 0; in the assay filed under Cavia porcellus [22], 0; in the assay listed under Cavia porcellus [23], 1.
As for `Cc1ccc(O)c(NCCCN2CCC(OC(c3ccc(F)cc3)c3ccc(F)cc3)CC2)c1`, the Inhibition with Mus musculus [12] worked out at 49.8%; in the assay with Mus musculus [13] it was 61.8%; in the assay listed under Rattus norvegicus [2] it was 39%; in the assay filed under Mus musculus [14], 59.3%. The compound also had a half-maximal inhibitory concentration (IC50) in the assay listed under Rattus norvegicus [15] of 0.028 µg/mL (≈ 0.06 µM).
Regarding `CC(C(=O)O)c1ccc(C(=O)c2cccs2)cc1` (stereo not given) [SUPROFEN], the results for the ED50 in the assay with Mus musculus [1], with Mus musculus [3] and in the assay listed under Mus musculus [5] were 123.2 µg/mL (≈ 473 µM), 15.4 µg/mL (≈ 59.2 µM) and over 300 µg/mL, respectively. Also, the Inhibition in the assay filed under Rattus norvegicus [2] is -0.7%; in the assay filed under Rattus norvegicus [4], 16.9%.
`Cc1ccc(O)c(N(C)CCCN2CCN(C(c3ccccc3)c3ccccc3)CC2)c1`: the Inhibition in the assay with Mus musculus [13] was determined as 50.9%. In addition, in the assay listed under Rattus norvegicus [15], the concentration for half-maximal inhibition (IC50) worked out at 0.3 µg/mL (≈ 0.698 µM).
`Cc1ccc(O)c(NCCCN2CCCN(C(c3ccccc3)c3ccc(Cl)cc3)CC2)c1` (stereo not given): the Inhibition with Mus musculus [12] worked out at 50.3%; with Mus musculus [13], 87%; in the assay listed under Rattus norvegicus [2], 36.4%. Besides, inhibition in the assay filed under Rattus norvegicus [15] was half-maximal at 0.013 µg/mL (≈ 0.028 µM) (IC50).
Turning to `Cc1ccc(O)c(NCCCN2CCN(C(c3ccc(Cl)cc3)c3ccc(Cl)cc3)CC2)c1`, in the assay on Mus musculus [13], the Inhibition is given as 58.2%. In addition, the half-maximal inhibitory concentration (IC50) in the assay listed under Rattus norvegicus [15] was 0.48 µg/mL (≈ 0.991 µM).
